Bioassay records from PubChem BioAssay.
Shown are actives, neighbours in structure and some others; about 1.4% of the full set was active somewhere.
GSTO1 counter: GSTO1 inhibition, counter-screen for RBBP9 inhibitors. recombinant GSTO1, activity-based probe fluorescence polarization. inhibition, % at 5.96 µM. 300,000 tested, 1.1% active;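 active = inhibition above the campaign mean inhibition plus 3 SD, cut at about 35% in these data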
SUMO HTRF inh: inhibitors of human SUMOylation (UBC9); P63279; HTRF SUMOylation assay, SAE1/SAE2 + UBC9, in vitro; inhibition, % at 35 µM; 290,000 tested, 0.36% active; AID 2006; in the data active = inhibition above about 50%, passing the limit was not always enough
Apaf1 inhib: inhibitors of human Apaf-1 apoptosome | reconstituted apoptosome caspase-3 activity, DEVD-Rh110 fluorescence | AID 489030 | 330,000 tested, 0.71% active | inhibition, % at 20 µM; active = inhibition of at least 40% at 20 µM
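Assay system – apoptosome proteins · Medium – Hepes buffer, pH 7.5 · Also added – cytochrome c with DEVD-Rh110 · Timing – 30 min compound preincubation, 50 min activation, room temperature · Detection – Rh110 fluorescence, excitation 480 nm, emission 540 nm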
HKDC1 inh: blocks human hexokinase HKDC1 activity; 340,000 tested, 0.16% active; inhibition, % at 20 µM; recombinant HKDC1, G6PDH/diaphorase resazurin coupled fluorescence; AID 493160;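 active = inhibition above about 35% when tested at 20 µM, limit read from the data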
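System: Recombinant HKDC1 hexokinase | Amount: HKDC1 at 5 µg/mL | Reagent: Glucose with 1 mM ATP | Doses: Single 20 µM dose | Incubation: Reaction time 90 min, room temperature, protected from light | Signal: Coupled resazurin fluorescence, excitation 525 nm, emission 613 nm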
Redox H2O2 prof: compounds producing H2O2 with reducing agent – biochemical, NIH compound library profiling, artefact control for MLSCN library redox annotation, primary screen. DTT-dependent redox cycling H2O2, phenol red/HRP absorbance; 100% = 100 µM peroxide control, 0% = buffer. 200,000 tested, 0.03% active. activation, % at 10 µM;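 active = activation of at least 50% relative to the plate's high and low controls in the primary single-dose screen; inactive = activation below 50%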;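 also: compound incubated with DTT at 0.8 mM final as the reducing agent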
Apaf-1 inh conf: Apaf-1 inhibition, single-dose confirmed; shares compounds with Apaf1 inhib; 1,800 tested, 25% active; AID 504614; reconstituted apoptosome, caspase-3 DEVD-Rh110 fluorescence; inhibition, % at 20 µM;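 active = mean inhibition of at least 40% at 20 µM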
Rh110 interf inh: counter-screen for Apaf-1 inhibitors: fluorescence interference; AID 504615; 1,800 tested, under 10 active; Rh110 fluorescence interference, quenched caspase reaction; shares compounds with Apaf1 inhib; activation (fluorescence interference), % at 20 µM;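 active = signal rise of 40% or more at 20 µM, treated as a fluorescence artifact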
Apaf1 inh interf: Apaf-1 inhibitor counter-screen fluorescence artifact. AID 588538. shares compounds with Apaf1 inhib. 460 tested, under 10 active. fluorescence interference counterscreen, Apaf-1 assay format. IC50, µM; call rule not given here
Numbers stand for hits; 0 = inactive; - = not tested or not shown.

SMILES	GSTO1 counter	SUMO HTRF inh	Apaf1 inhib	HKDC1 inh	Redox H2O2 prof	Apaf-1 inh conf	Rh110 interf inh	others
C=CCSC1=N/C(=C\c2sccc2C)C(=O)S1	0	0	0	0	0	-	-
CCCc1nc(SCC(=O)Nc2nnc(SCC)s2)c2c(=O)n(C)c(=O)n(C)c2n1	0	0	0	0	0	-	-
NC1=NC[C@@H](Cc2ccc(O)cc2)N1CCCCC1CCCCC1	0	0	51	0	-	0	0
Cc1cc(C)c2nc(N(CCCN(C)C)C(=O)c3ccc4c(c3)CCCC4)sc2c1	0	-	42	0	-	0	0
COc1ccc(-n2c3nc4ccccc4nc3c3c(=N)oc(C)nc32)cc1	0	0	96	0	0	67	0	Apaf1 inh interf=0
O=C(N/N=C/c1ccc(-c2ccccc2[N+](=O)[O-])o1)[C@H]1C[C@@H]1c1ccccc1	0	0	67.8	0	0	0	0
Cc1[nH]c2ccccc2c1-c1csc(NC(=O)CSCCO)n1	0	0	0	0	0	-	-
CCCc1ccc2oc(C(=O)NCCc3nc(C(=O)OCC)cs3)c(C)c2c1	-	0	41	0	-	0	0
CCc1cc(-c2n[nH]c(C)c2-c2ccccc2Cl)c(O)cc1OC	0	0	0	0	-	-	-
CCc1ccccc1OC[C@@H](O)CN[C@H]1CCCc2ccccc21	0	-	46	0	-	0	0
CCOc1ccc2nc(NC3=NC(c4ccc(OC)cc4)CC(=O)N3)nc(C)c2c1 (configuration not stated)	0	0	79	0	0	70	0	Apaf1 inh interf=0
Cc1cc2cc(CNC(=O)c3ccc(S(=O)(=O)N(C)C)cc3)ccc2n1C	0	0	45.4	0	0	0	0
O=C(NCc1ccc(Cl)cc1)C1CCN(c2nnc(N3CCCC3=O)s2)CC1	0	0	0	0	-	-	-
O=C(c1ccccc1)c1ccc(OCC(O)CNC2CCCc3ccccc32)cc1 (configuration not stated)	0	0	52	0	0	0	0
Cc1ccc(NC(=O)C[n+]2ccn(C3=C([O-])c4ccccc4C3=O)c2)cc1	0	0	0	0	0	-	-
CC[N+]1(C)CCC(=C2c3ccccc3CC(=O)c3sccc32)CC1 (configuration not stated)	0	0	0	0	0	-	-
CC(=O)N1CCN(c2ccc(NCc3ccco3)cc2)CC1	-	-	0	0	-	-	-
COc1ccc(-c2oc3ncnc(NCCN4CCOCC4)c3c2-c2ccc(OC)cc2)cc1	0	0	42.1	0	0	0	0
Nc1ccc2oc(-c3cccc4ccccc34)nc2c1	0	0	0	0	0	-	-
CC1(N2CCCCC2)C(=O)c2ccccc2C1=O	0	0	0	0	0	-	-
O=C(NCC(c1cccs1)N1CCOCC1)c1ccccc1NS(=O)(=O)c1cccc([N+](=O)[O-])c1 (configuration not stated)	0	0	0	0	0	-	-
COc1ccc(NS(=O)(=O)c2cccc(C(=O)N3CCCCCCC3)c2)cc1	-	-	45	0	-	0	0
CN1CCN(C(=O)/C(=C/c2ccccc2F)NC(=O)c2ccccc2)CC1	0	0	0	0	-	-	-
Cc1cccc(NC(=S)NCc2ccc3c(c2)cc(C)n3C)c1C	0	0	66	0	0	0	0
COc1cc(NCCCC(C)N)c2ncccc2c1 (configuration not stated)	-	-	-	0	0	-	-
SMILES	GSTO1 counter	SUMO HTRF inh	Apaf1 inhib	HKDC1 inh	Redox H2O2 prof	Apaf-1 inh conf	Rh110 interf inh	others
CCC(NC(=O)C(C)NC)C(=O)N1CCCC1C(=O)NC1CCCc2ccccc21 (configuration not stated)	-	-	0	0	-	-	-
Cc1nc2scc(-c3ccc(C(C)C)cc3)c2c(=O)n1N	0	0	0	0	0	-	-
CCc1ccc(CC(=S)N2CCOCC2)cc1	0	0	0	0	0	-	-
COc1ccc2c(c1)Cc1sc(NC(C)=O)nc1-2	0	0	73	0	0	0	0
O=C(COC(=O)c1cc(S(=O)(=O)N2CCOCC2)c(Cl)cc1Cl)c1ccc[nH]1	-	-	0	0	-	-	-
O=C(COC(=O)c1cc([N+](=O)[O-])ccc1N1CCOCC1)NCc1ccc(Cl)cc1Cl	0	0	0	0	-	-	-
CCCN1CCC2(CC1)NC(C(=O)O)Cc1c2[nH]c2ccccc12 (configuration not stated)	-	0	0	0	-	-	-
CCCCNC(=S)NCC(c1ccccc1)c1c[nH]c2ccccc12 (configuration not stated)	0	0	0	0	-	-	-
O=[N+]([O-])c1c(Nc2ccccn2)cc(Cl)c2nonc12	0	93	91	0	-	0	0
C/C=C(\C)C(=O)NCCN1C2=NC[C@@H](Cc3ccccc3)N2C[C@@H]1Cc1ccc(OC)cc1	0	-	40	0	-	0	0
C(=N\c1c(-c2ccccc2)nc2n1CCS2)/c1ccccc1	0	0	41	0	0	0	0
O=C(CCC1CCCCC1)NCCN1C2=NC[C@@H](Cc3ccccc3)N2C[C@H]1Cc1ccc(O)cc1	0	0	45	0	0	0	0
Cc1cccc(N2CCN(C(=O)c3ccc(S(=O)(=O)N(C)c4ccccc4)cc3)CC2)c1C	-	-	0	0	-	-	-
CCN(Cc1ccccc1)S(=O)(=O)c1ccc(C(=O)N(CCCN(C)C)c2nc3cc4c(cc3s2)OCCO4)cc1	0	-	41	0	-	0	0
O=C(c1ccccc1)c1ccc2nc(-c3ccco3)c(-c3ccco3)nc2c1	60	95	41	0	0	0	0
Cn1c(C(=O)NCCN2CCCCCC2)cc2c(=O)n(C)c3ccccc3c21	0	0	43.0	0	0	0	0
CCOc1cc(/C=N/n2cnnc2)ccc1OCC(=O)Nc1ccccc1OC	0	0	0	0	0	-	-
COc1ccc(-c2nc(-c3ccccc3)nc(N3CCN(C)CC3)c2C#N)cc1	0	0	41	0	0	0	0
COc1cccc(CNC(=O)CN2C(=O)COc3ccc(S(=O)(=O)N4CCCC4)cc32)c1	0	0	0	0	-	-	-
CC1Cc2ccccc2N1C(=O)CN1C(=O)NC(C)(CCc2ccccc2)C1=O (configuration not stated)	0	0	0	0	-	-	-
O=[N+]([O-])c1ccc(O)c(/C=N/n2c(-c3ccccc3)n[nH]c2=S)c1	0	0	0	0	-	-	-
CCCCNC(=O)CN1C(=O)NC2(CCOc3ccccc32)C1=O (configuration not stated)	0	0	0	0	-	-	-
COc1ccc(C(C[N+](=O)[O-])c2c(C)[nH]n(-c3ccccc3)c2=O)cc1 (configuration not stated)	82	87	96	0	-	65	0	Apaf1 inh interf=0
Cc1ccc(S(=O)(=O)N2[C@@H](c3ccccc3F)C(C(=O)O)=CC[C@H]2c2ccc3c(c2)OCO3)cc1	0	-	0	0	-	-	-
